MT1-MMP act inh – blocks activation of human MT1-MMP; HT1080 RFP-PRO-GFP cells, GFP/RFP ratio fluorescence, overnight; percent of plate control window, DMSO zero; AID 651647; P50281; GFP/RFP ratio change, % at 20 µM; actives 0.061% (n = 360,000);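 active means GFP/RFP ratio change of at least 30% with cell ATP level not reduced by more than half and red fluorescence within 50% of control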
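Read-out: GFP/RFP fluorescence ratio; Test system: RFP-PRO-GFP reporter HT1080 cells; Compound dosing: single-point 20 µM compound, 1% DMSO; Times: overnight compound exposure at 37 °C.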
Vif imaging – HIV Vif inhibition; HEK293T cells, Vif self-association by quenched fluorescence, imaging, 24 h; inhibition, % at 7.49 µM; actives 0.35% (n = 340,000); in the data active means inhibition above about 50%, passing the limit was not always enough
core dimer inh – blocks dimerization of HCV core protein. inhibition, % at 5 µM. actives 0.33% (n = 300,000). TR-FRET GST/Flag-core106 dimerization, 1536-well;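 active means inhibition above the mean of all tested compounds plus 3 SD, set per screening campaign, cut at about 45% in these data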
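Assay system: Tagged HCV core106 pair (GST and Flag) | Buffer or medium: KF-containing HEPES buffer, pH 7.45, DTT, CHAPS, BSA | Also added: Eu donor and XL665 acceptor anti-tag antibodies | Dosing: One concentration, 5 µM, in 0.5% DMSO | Timing: 4 h at 22.5 °C | Technique: TR-FRET 671 and 617 nm emission | Repeats: Singlicate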
DAGLB inh – blocks human DAGLB lipase activity; Q8NCG7; HEK293T DAGLB membrane lysate, EnzChek fluorogenic substrate; inhibition, % at 5.17 µM; actives 0.059% (n = 340,000); in the data active means inhibition above about 34%;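 further: 0% = enzyme with vehicle and 100% = wells lacking enzyme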
NR2E3 ag-1 – activates human NR2E3 receptor | Q9Y5X4 | CHO-S Gal4-NCOR/VP16-NR2E3 two-hybrid, luciferase | inhibition of corepressor binding, % at 3.98 µM | actives 0.35% (n = 360,000);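 active means inhibition above the mean of all tested compounds plus 3 SD, cut at about 70% in these data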;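 further: 0% = DMSO with NR2E3 transfected cells and 100% = cells lacking NR2E3 construct; higher means lower luciferase signal from less NR2E3 corepressor binding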
NR2E3 ag-2 – agonists of human nuclear receptor NR2E3; Q9Y5X4; GST-NR2E3/biotin-RetCOR TR-FRET, 1536-well; inhibition of corepressor binding, % at 4.78 µM; actives 0.12% (n = 320,000); AID 2300;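 active means percent inhibition above the cutoff of mean plus 3 SD of all tested compounds, set per screening campaign, cut at about 20% in these data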;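 further: 0% = DMSO wells and 100% = biotin wells as full block of FRET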
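Test system – NR2E3–RetCOR corepressor complex · Quantity – NR2E3 fusion 1.35 nM · Buffer or medium – Tris pH 7.5 · Incubation – Compound–protein incubation for 5 h at 4 °C · Technique – TR-FRET, Eu(K)-anti-GST donor, streptavidin-D2 acceptor, ex 340, em 617/671 nm · Evaluation – percent inhibition of 671/617 nm emission ratio versus biotin and DMSO controls · Plate – 1536-well format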
NR2E3 ag confirm – NR2E3 agonism confirmed in two-hybrid assay; inhibition, % at 3.98 µM; AID 624378; shares compounds with NR2E3 ag-1; CHO-S mammalian two-hybrid NR2E3-NCOR, luciferase luminescence; actives 51% (n = 2,300);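 active means average inhibition above a cutoff equal to the mean inhibition of all tested compounds plus one SD, cut at about 70% in these data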;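 further: 0% = DMSO in NR2E3 cells and 100% = DMSO in cells lacking NR2E3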
GAL4-VP16 luc – GAL4-VP16 reporter inhibition in NR2E3 agonist counterscreen; shares compounds with NR2E3 ag-1; CHO-S GAL4-VP16 luciferase reporter, luminescence; inhibition, % at 3.98 µM; actives 29% (n = 2,300); AID 624379;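 active means mean inhibition above a cutoff equal to the average over all tested compounds plus one standard deviation, cut at about 70% in these data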;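 further: luciferase from a UAS reporter driven by GAL4-VP16 transactivation; 0% = DMSO with VP16-transfected cells and 100% = DMSO with cells lacking VP16; higher means less reporter light so more repression of VP16 activity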
Numbers without * were called inactive. In the library only some 1.1% were active in any assay of this set; here they are far more common.

What do the screens show for `CN(CC(=O)NCc1ccc(F)cc1)CC(=O)Nc1ccc(Cl)c(C(F)(F)F)c1`?
MT1-MMP act inh: 5; Vif imaging: -11; core dimer inh: -13; DAGLB inh: 2; NR2E3 ag-1: 94*; NR2E3 ag-2: 1; NR2E3 ag confirm: 53; GAL4-VP16 luc: 49

Results for CCN(CC(=O)Nc1ccc(NC(C)=O)cc1)C(=O)C1(c2ccc(Cl)cc2)CCC1 ?
MT1-MMP act inh: -5; Vif imaging: -2; DAGLB inh: -8; NR2E3 ag-1: 48; NR2E3 ag confirm: 39; GAL4-VP16 luc: -4

Results for CCOc1cc(N2CCOCC2)c(OCC)cc1NC(=O)COC(=O)c1c(C)noc1C ?
MT1-MMP act inh: 4; Vif imaging: -1; DAGLB inh: 0; NR2E3 ag-1: -65

Results for C=CCn1c(SCC(=O)NC2CCS(=O)(=O)C2)nc2scc(C3CC3)c2c1=O (stereo unspecified) ?
MT1-MMP act inh: -5; Vif imaging: 25; core dimer inh: 8; DAGLB inh: -2; NR2E3 ag-1: -11; NR2E3 ag-2: 3

Results for CC(C)(C)c1nnc(NS(=O)(=O)c2cc(Cl)ccc2Cl)s1 ?
MT1-MMP act inh: 0; Vif imaging: 6; core dimer inh: 7; DAGLB inh: 6; NR2E3 ag-1: -2; NR2E3 ag-2: -1

What do the screens show for `CC(=O)c1cn(CCOc2cc(C)ccc2C)c2ccccc12`?
MT1-MMP act inh: 7; Vif imaging: -4; core dimer inh: 6; DAGLB inh: -4; NR2E3 ag-1: 90*; NR2E3 ag-2: 9; NR2E3 ag confirm: 93*; GAL4-VP16 luc: 83*

What do the screens show for `CC(CCc1ccccc1)NC(=O)COC(=O)c1cccnc1Cl` (stereo unspecified)?
MT1-MMP act inh: 4; Vif imaging: 3; DAGLB inh: 0; NR2E3 ag-1: 2

How did COC(C(=O)C(O)C(C)O)C1Cc2cc3cc(OC4CC(OC5CC(O)C(O)C(C)O5)C(O)C(C)O4)c(C)c(O)c3c(O)c2C(=O)C1OC1CC(OC2CC(OC3CC(O)C(OC)C(C)O3)C(O)C(C)O2)C(O)C(C)O1 (stereo unspecified) do in these assays?
MT1-MMP act inh: -20; Vif imaging: 5; DAGLB inh: -4; NR2E3 ag-1: 96*; NR2E3 ag confirm: 93*; GAL4-VP16 luc: 75*

How did O=C(CSc1nnnn1-c1ccc2c(c1)OCCO2)Nc1nc2c(s1)CCCC2 do in these assays?
MT1-MMP act inh: -1; Vif imaging: -6; core dimer inh: 5; DAGLB inh: 1; NR2E3 ag-1: 96*; NR2E3 ag-2: 3; NR2E3 ag confirm: 98*; GAL4-VP16 luc: 5

How did CC(=O)c1cccc(NC(=O)C2Cc3c(-c4cccc(C(N)=O)c4)ccnc3O2)c1 (stereo unspecified) do in these assays?
MT1-MMP act inh: -1; Vif imaging: -4; NR2E3 ag-1: -29

What do the screens show for `CCc1ccc(CN(C)C(=O)c2cc(COc3cccc4cnccc34)on2)cc1`?
MT1-MMP act inh: 4; Vif imaging: -20; core dimer inh: 8; DAGLB inh: 0; NR2E3 ag-1: 108*; NR2E3 ag-2: 4; NR2E3 ag confirm: 98*; GAL4-VP16 luc: 89*

What do the screens show for `Cc1ccc(C(=O)N2CCN3C(=O)c4ccccc4C23c2ccc(Cl)cc2)cc1` (stereo unspecified)?
MT1-MMP act inh: 0; Vif imaging: 7; core dimer inh: 20; DAGLB inh: -4; NR2E3 ag-1: 74*; NR2E3 ag-2: 2; NR2E3 ag confirm: 44; GAL4-VP16 luc: 15

Compound activity as filed in PubChem.
